{
  "source": "ChEMBL document CHEMBL4033615",
  "about": "“Protoxenicins A and B, Cytotoxic Long-Chain Acylated Xenicanes from the Soft Coral Protodendron repens” (2017)",
  "format_in_all_cases": "functional",
  "conditions_in_all_cases": "for CC50: read-out: LC50 (the source's name)",
  "key": {"HT-29": {"tested_on": "HT-29", "experiment": "Cytotoxic activity against human HT-29 cells", "summary_of_the_method": "(§1)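 Human tumour lines (A-549 lung carcinoma, MDA-MB-231 breast adenocarcinoma, HT-29 colorectal carcinoma) exposed to test agent. Growth measured against untreated control cells. Survival estimated with the NCI algorithm, yielding three dose–response parameters: GI50 (50% growth inhibition), TGI (total growth inhibition) and LC50 (50% cell death).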"}, "A549": {"tested_on": "A549", "experiment": "Cytotoxic activity against human A549 cells", "summary_of_the_method": "as §1"}, "MDA-MB-231": {"tested_on": "MDA-MB-231", "experiment": "Cytotoxic activity against human MDA-MB-231 cells", "summary_of_the_method": "as §1"}},
  "data": [
    {"smiles": "C=C1[C@@H]2[C@@H](OC(C)=O)OC=C([C@@H](OC(C)=O)[C@H](C=C(C)C)OC(=O)CCCCCCCCC)[C@H]2CC/C(C)=C/[C@@H](O)[C@H]1O", "values": [
      {"measurement": "GI50", "setting": "HT-29", "value": 1700, "unit": "nM"},
      {"measurement": "TGI", "setting": "HT-29", "value": 5200, "unit": "nM"},
      {"measurement": "CC50", "setting": "HT-29", "value": 10400, "unit": "nM"},
      {"measurement": "GI50", "setting": "A549", "value": 6100, "unit": "nM"},
      {"measurement": "TGI", "setting": "A549", "value": 10100, "unit": "nM"},
      {"measurement": "CC50", "setting": "A549", "value": 13300, "unit": "nM"},
      {"measurement": "GI50", "setting": "MDA-MB-231", "value": 6300, "unit": "nM"},
      {"measurement": "TGI", "setting": "MDA-MB-231", "value": 9700, "unit": "nM"},
      {"measurement": "CC50", "setting": "MDA-MB-231", "value": 12900, "unit": "nM"}
    ]},
    {"smiles": "COc1cccc2c1C(=O)c1c(O)c3c(c(O)c1C2=O)C[C@@](O)(C(=O)CO)C[C@@H]3O[C@H]1C[C@H](N)[C@H](O)[C@H](C)O1", "note": "[DOXORUBICIN]", "values": [
      {"measurement": "GI50", "setting": "HT-29", "value": 300, "unit": "nM"},
      {"measurement": "TGI", "setting": "HT-29", "value": 900, "unit": "nM"},
      {"measurement": "CC50", "setting": "HT-29", "value": "> 17200", "unit": "nM"},
      {"measurement": "GI50", "setting": "A549", "value": 200, "unit": "nM"},
      {"measurement": "TGI", "setting": "A549", "value": 900, "unit": "nM"},
      {"measurement": "CC50", "setting": "A549", "value": "> 17200", "unit": "nM"},
      {"measurement": "GI50", "setting": "MDA-MB-231", "value": 200, "unit": "nM"},
      {"measurement": "TGI", "setting": "MDA-MB-231", "value": 500, "unit": "nM"},
      {"measurement": "CC50", "setting": "MDA-MB-231", "value": 2400, "unit": "nM"}
    ]},
    {"smiles": "C=C1[C@@H]2[C@@H](OC(C)=O)OC=C([C@@H](OC(C)=O)[C@@H](OC(=O)CCCCCCCCC)[C@H]3OC3(C)C)[C@H]2CC[C@](C)(O)[C@@H]2O[C@@H]2[C@H]1O", "values": [
      {"measurement": "GI50", "setting": "HT-29", "value": 600, "unit": "nM"},
      {"measurement": "TGI", "setting": "HT-29", "value": 1200, "unit": "nM"},
      {"measurement": "CC50", "setting": "HT-29", "value": 2200, "unit": "nM"},
      {"measurement": "GI50", "setting": "A549", "value": 1100, "unit": "nM"},
      {"measurement": "TGI", "setting": "A549", "value": 1400, "unit": "nM"},
      {"measurement": "CC50", "setting": "A549", "value": 1800, "unit": "nM"},
      {"measurement": "GI50", "setting": "MDA-MB-231", "value": 2100, "unit": "nM"},
      {"measurement": "TGI", "setting": "MDA-MB-231", "value": 2800, "unit": "nM"},
      {"measurement": "CC50", "setting": "MDA-MB-231", "value": 3800, "unit": "nM"}
    ]}
  ]
}
